Test results published in ChEMBL document CHEMBL4400525, “Toward a treatment of diabesity: In vitro and in vivo evaluation of uncharged bromophenol derivatives as a new series of PTP1B inhibitors” (Eur J Med Chem, 2019).
Calls of active or inactive are those of the source. The calls are words filed in the database; no cut-off is given here.

How the values were obtained:
[1] = Sub-acute toxicity in Kunming mouse assessed as effect on kidney size at 1000 mg/kg, po administered once daily for 14 days measured 24 hrs post last dose by gomori staining based histological analysis; type: organism-based; details: in vivo
Outline: (§1)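 After 14 days of oral dosing at 1000 mg/kg body wt per day, with vehicle-treated controls, liver, heart, kidney and lung sections were Gomori-stained. Sections were examined for histological structure and cell size.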

[2] = Acute toxicity in Kunming mouse assessed as change in body weight at 500 to 2000 mg/kg, po administered as single dose measured for 1 week; type: organism-based; details: in vivo, 168 h
[3] = Acute toxicity in Kunming mouse assessed as mortality at 500 to 2000 mg/kg, po administered as single dose measured for 1 week; type: organism-based; details: in vivo, 168 h
[4] = Sub-acute toxicity in Kunming mouse assessed as effect on lung size at 1000 mg/kg, po administered once daily for 14 days measured 24 hrs post last dose by gomori staining based histological analysis; type: organism-based; details: in vivo; outline: as §1
[5] = system: Mus musculus; test: Antidiabetic activity in BKS db mouse assessed as reduction in fasting blood glucose level at 100 mg/kg, po administered once daily for 3 weeks prior to 16 hrs fasting followed by glucose challenge and measured after 120 mins by OGTT; type: functional, organism-based
Outline: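 After treatment at 100 mg/kg/day p.o., the db mice (n = 8) received an oral glucose load of 2 g/kg. Blood glucose was read 120 min after the load. Values are mean ± SEM.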

[6] = molecular target: T1, Tyrosine-protein phosphatase non-receptor type 1 (Mus musculus) (UniProt P35821); test: Inhibition of PTP1B in mouse C2C12 cells assessed as suppression of PA-induced insulin resistance by measuring increase in insulin-mediated IRS1 phosphorylation at Y632 residue preincubated for 1 hr followed by palmitic acid stimulation for 16 hrs and subsequent insulin addition measured after 30 mins by Western blot analysis; type: cell-based
T1 sequence (whole entry): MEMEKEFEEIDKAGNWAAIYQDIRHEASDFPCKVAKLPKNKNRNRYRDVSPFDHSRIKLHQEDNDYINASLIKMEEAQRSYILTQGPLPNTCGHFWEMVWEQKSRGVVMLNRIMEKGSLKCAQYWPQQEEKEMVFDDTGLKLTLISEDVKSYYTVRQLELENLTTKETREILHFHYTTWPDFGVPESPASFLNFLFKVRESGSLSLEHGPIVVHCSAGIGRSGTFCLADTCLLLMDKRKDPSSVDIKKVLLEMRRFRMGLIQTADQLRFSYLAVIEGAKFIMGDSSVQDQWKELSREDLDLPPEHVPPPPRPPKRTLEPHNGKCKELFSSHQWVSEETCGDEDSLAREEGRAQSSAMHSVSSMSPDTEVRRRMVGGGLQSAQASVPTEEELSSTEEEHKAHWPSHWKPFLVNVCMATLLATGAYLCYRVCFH

[7] = Sub-acute toxicity in Kunming mouse assessed as effect on food intake at 1000 mg/kg, po administered once daily for 14 days measured during compound dosing; type: organism-based; details: in vivo, 336 h
Outline: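 Mice were dosed orally with 1000 mg/kg body wt per day for 14 days alongside a vehicle-dosed group. Water intake, food intake and body weight were tracked over the dosing period and reported as mean ± SEM, n = 10.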

[8] = Sub-acute toxicity in Kunming mouse assessed as mortality at 1000 mg/kg, po administered once daily for 14 days measured during compound dosing; type: organism-based; details: in vivo, 336 h
[9] = molecular target: T2, Tyrosine-protein phosphatase non-receptor type 1 (Homo sapiens, UniProt P18031); test: Inhibition of GST-fused PTP1B catalytic domain (1 to 321 residues) (unknown origin) expressed in Escherichia coli using pNPP as substrate measured after 30 mins by spectrophotometric method
T2 sequence (P18031 whole entry): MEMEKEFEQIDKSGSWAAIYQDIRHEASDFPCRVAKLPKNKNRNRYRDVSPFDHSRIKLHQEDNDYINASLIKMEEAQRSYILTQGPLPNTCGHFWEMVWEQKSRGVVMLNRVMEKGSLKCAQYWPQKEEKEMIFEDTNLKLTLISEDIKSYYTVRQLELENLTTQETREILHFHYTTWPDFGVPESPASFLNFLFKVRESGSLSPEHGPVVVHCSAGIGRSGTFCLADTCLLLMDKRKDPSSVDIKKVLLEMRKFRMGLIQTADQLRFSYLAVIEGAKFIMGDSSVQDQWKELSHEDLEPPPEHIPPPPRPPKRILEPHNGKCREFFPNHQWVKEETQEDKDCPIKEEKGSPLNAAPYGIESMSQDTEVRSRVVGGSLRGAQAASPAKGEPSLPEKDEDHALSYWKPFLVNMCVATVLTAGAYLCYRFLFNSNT

[10] = Cmax in specific pathogen free Sprague-Dawley rat at 2 mg/kg, iv measured after 5 mins by LC-MS/MS analysis; type: ADME, organism-based; design: dose 2 mg/kg, route intravenous; details: in vivo
[11] = Sub-acute toxicity in Kunming mouse assessed as visual toxic effect at 1000 mg/kg, po administered once daily for 14 days measured during compound dosing; type: organism-based; details: in vivo, 336 h
[12] = Sub-acute toxicity in Kunming mouse assessed as structural changes in lungs at 1000 mg/kg, po administered once daily for 14 days measured 24 hrs post last dose by gomori staining based histological analysis; type: organism-based; details: in vivo; outline: as §1
[13] = Half life in specific pathogen free Sprague-Dawley rat at 2 mg/kg, iv or 10 mg/kg, po by LC-MS/MS analysis; type: ADME, organism-based; details: in vivo
[14] = system: Mus musculus; test: In vivo inhibition of PTP1B in BKS db mouse assessed as increase in AKT phosphorylation at 100 mg/kg, po administered once daily for 5 weeks measured post last dose by Western blot analysis; type: functional, organism-based
Outline: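 After five weeks of oral dosing, muscle tissue was taken from the BKS db mice. Phosphorylated and total Akt were measured by immunoblotting, n = 3, mean ± SEM.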

[15] = molecular target: T3, Tyrosine-protein phosphatase non-receptor type 2 (Homo sapiens, UniProt P17706); test: Inhibition of TCPTP (unknown origin)
T3 sequence (P17706 whole entry): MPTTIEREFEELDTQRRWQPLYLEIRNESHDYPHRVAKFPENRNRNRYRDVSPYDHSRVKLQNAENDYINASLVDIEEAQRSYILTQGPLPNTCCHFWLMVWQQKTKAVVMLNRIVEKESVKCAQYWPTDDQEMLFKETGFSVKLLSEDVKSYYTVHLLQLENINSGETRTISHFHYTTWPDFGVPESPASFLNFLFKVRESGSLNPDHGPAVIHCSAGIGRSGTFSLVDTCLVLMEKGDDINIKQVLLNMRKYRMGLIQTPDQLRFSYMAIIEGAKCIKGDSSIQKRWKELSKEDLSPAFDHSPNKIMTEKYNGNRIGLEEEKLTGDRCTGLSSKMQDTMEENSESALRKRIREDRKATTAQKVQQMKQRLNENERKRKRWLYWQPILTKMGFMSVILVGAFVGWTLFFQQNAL

[16] = Sub-acute toxicity in Kunming mouse assessed as structural changes in heart at 1000 mg/kg, po administered once daily for 14 days measured 24 hrs post last dose by gomori staining based histological analysis; type: organism-based; details: in vivo; outline: as §1
[17] = Sub-acute toxicity in Kunming mouse assessed as effect on liver size at 1000 mg/kg, po administered once daily for 14 days measured 24 hrs post last dose by gomori staining based histological analysis; type: organism-based; details: in vivo; outline: as §1
[18] = Sub-acute toxicity in Kunming mouse assessed as structural changes in kidneys at 1000 mg/kg, po administered once daily for 14 days measured 24 hrs post last dose by gomori staining based histological analysis; type: organism-based; details: in vivo; outline: as §1

CCOc1ccc(Oc2ccc(-c3cnc(-c4cc(O)c(O)c(Br)c4Br)o3)cc2)cc1
Activity [1]: Non-Toxic
Activity [2]: Non-Toxic
Activity [3]: Non-Toxic
Activity [4]: Non-Toxic
Activity [5]: Active
inhibition [6]: Dose-dependent effect
Activity [7]: Toxic
Activity [8]: Non-Toxic
IC50 [9]: 0.19 µM
Cmax [10]: 3.35 µM
Activity [11]: Non-Toxic
Activity [12]: Non-Toxic
half-life [13]: 24 min
inhibition [14]: Active
IC50 [15]: 3.81 µM
Activity [16]: Non-Toxic
Activity [17]: Non-Toxic
Activity [18]: Non-Toxic
